# Measured values of several laboratories.
# Lines come from different studies, so protocols differ.
# Target: Serine/threonine-protein kinase Nek2 (NEK2, Homo sapiens, UniProt P51955)
# Residues used in one study (P51955 1-445): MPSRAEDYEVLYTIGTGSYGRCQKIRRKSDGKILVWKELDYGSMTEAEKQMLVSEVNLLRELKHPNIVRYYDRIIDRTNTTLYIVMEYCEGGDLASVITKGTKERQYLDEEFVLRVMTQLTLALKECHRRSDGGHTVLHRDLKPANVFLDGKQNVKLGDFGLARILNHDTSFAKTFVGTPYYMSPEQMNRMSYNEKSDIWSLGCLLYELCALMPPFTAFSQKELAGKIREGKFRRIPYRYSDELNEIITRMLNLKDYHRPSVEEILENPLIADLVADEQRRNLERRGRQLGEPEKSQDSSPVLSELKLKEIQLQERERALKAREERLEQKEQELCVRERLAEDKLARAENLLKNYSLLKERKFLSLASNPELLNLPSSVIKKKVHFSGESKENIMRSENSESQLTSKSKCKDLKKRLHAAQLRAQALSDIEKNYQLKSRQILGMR
SMILES,test,setting,endpoint,value
O=c1[nH]c2ccccc2n1C1CCN(Cc2ccc(-c3[nH]c4cc5ncnc5cc4nc3-c3ccccc3)cc2)CC1,cell-free assay,0.5 µM,remaining signal,96.8%
COc1cc(Nc2ncc(F)c(Nc3ccc4c(n3)NC(=O)C(C)(C)O4)n2)cc(OC)c1OC,"binding, competition with immobilised ligand",10 µM,inhibition,83%
Cn1cncc1[C@](O)(COc1ccc(C#N)cc1-c1ccc(OC(F)(F)F)cc1)c1ccc(C#N)cc1,"cell-free assay, competition with immobilised ligand",1 µM,remaining binding,100%
Cn1cc(-c2cccc(N3CCc4c(sc5c4CC(C)(C)C5)C3=O)c2CO)cc(Nc2ccncn2)c1=O,"enzyme activity, inhibitor",1 µM,inhibition,4%
COc1ncccc1-c1cnn2ccc(N3CCN(C(=O)OC(C)C)CC3)nc12,"binding, competition with immobilised ligand",1 µM,remaining binding,86%
C#Cc1n[nH]c2c(-c3cn([C@@H](C)c4ccccc4)c(=O)[nH]c3=O)cc(F)cc12,"enzyme activity, inhibitor",0.1 µM,inhibition,0.5%
Cn1cc(-c2cc(F)cc(N3CCn4c(cc5c4CCCC5)C3=O)c2CO)cc(Nc2ccc(N3CCN(C4COC4)CC3)cn2)c1=O,"enzyme activity, inhibitor",0.1 µM,inhibition,10%
CC(C)(C)c1cc(C=C(C#N)C#N)cc(Br)c1O,"enzyme activity, inhibitor",0.5 µM,remaining activity,96%
Nc1ncc(-c2nc(N3CCOCC3)nc(N3CCOCC3)n2)c(C(F)F)n1,"binding, competition with immobilised ligand",10 µM,remaining binding,87%
N#CC1(c2ccccn2)CCN(Cc2cc(C(=O)O)c(=O)n3ccccc23)CC1,"cell-free assay, competition with immobilised ligand",1 µM,remaining binding,100%
Cc1nn(C)cc1-c1nc2c(N3CCN(Cc4ccc(Cl)cc4)CC3)c(Cl)cnc2[nH]1,"binding, competition with immobilised ligand",1 µM,remaining binding,100%
C#Cc1n[nH]c2c(-c3cn(C(C)c4ccccn4)c(=O)[nH]c3=O)cc(F)cc12 (stereo not drawn),"enzyme activity, inhibitor",1 µM,inhibition,-4.6%
